Assay results taken from ChEMBL document CHEMBL1135597, “A thymidine phosphorylase-stable analogue of BVDU with significant antiviral activity” (J Med Chem, 2002).
Values after ≈ are worked out from the molar mass of the structure shown.

Tests used:
[1] = tested on: Human alphaherpesvirus 1; test: Inhibitory activity against HSV-1 (F) replication in E6SM cell cultures of human embryonic skin-muscle; type: functional, organism-based; settings: Human alphaherpesvirus 1, E6SM
In short: (§1)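 Confluent human embryonic skin-muscle (E6SM) cell cultures were infected with 100 CCID50 of virus. After 1 h adsorption, residual virus was removed and cultures were incubated with test compound at varying concentrations […]. Cytopathicity was scored once complete in infected control cultures. EC50 is the concentration that inhibits virus-induced cytopathicity by 50%.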

[2] = tested on: Vesicular stomatitis virus; test: Inhibitory activity against vesicular stomatitis virus (VSV) replication in E6SM cell cultures of human embryonic skin-muscle; type: functional, organism-based; in short: as §1
[3] = Inhibitory activity against HSV-1 (KOS) replication in E6SM cell cultures of human embryonic skin-muscle; type: functional, cell-based; settings: Human alphaherpesvirus 1, E6SM; in short: as §1
[4] = tested on: E6SM; test: […] in E6SM cell cultures of human embryonic skin-muscle; type: functional
[5] = tested on: Human alphaherpesvirus 1; test: Inhibitory activity against HSV-1 (McIntyre) replication in E6SM cell cultures of human embryonic skin-muscle; type: functional, organism-based; settings: Human alphaherpesvirus 1, E6SM; in short: as §1
[6] = tested on: Vaccinia virus; test: Inhibitory activity against vaccinia virus (VV) replication in E6SM cell cultures of human embryonic skin-muscle; type: functional, organism-based; settings: Orthopoxvirus vaccinia; in short: as §1
[7] = Inhibitory activity against TK-deficient HSV-1 (KOS) replication in E6SM cell cultures of human embryonic skin-muscle; type: functional, cell-based; settings: Human alphaherpesvirus 1, E6SM; in short: as §1

| SMILES | EC50 [1] | EC50 [2] | EC50 [3] | MCC [4] | EC50 [5] | EC50 [6] | EC50 [7] |
| --- | --- | --- | --- | --- | --- | --- | --- |
| O=c1[nH]c(=O)n([C@@H]2CO[C@H](CO)C2)cc1/C=C/Br | 1.9 µg/mL (≈ 5.99 µM) | > 400 µg/mL | 2.6 µg/mL (≈ 8.2 µM) | > 400 µg/mL | 9.6 µg/mL (≈ 30.3 µM) | > 400 µg/mL | > 400 µg/mL |
| Nc1nc2c(ncn2COCCO)c(=O)[nH]1 [ACYCLOVIR] | 0.077 µg/mL (≈ 0.342 µM) | > 400 µg/mL | 0.077 µg/mL (≈ 0.342 µM) | > 400 µg/mL | 0.077 µg/mL (≈ 0.342 µM) | > 400 µg/mL | 48 µg/mL (≈ 213 µM) |
| O=c1[nH]c(=O)n([C@H]2C[C@H](O)[C@@H](CO)O2)cc1/C=C/Br [BRIVUDINE] | 0.026 µg/mL (≈ 0.078 µM) | > 400 µg/mL | 0.026 µg/mL (≈ 0.078 µM) | > 400 µg/mL | 0.026 µg/mL (≈ 0.078 µM) | 1.9 µg/mL (≈ 5.7 µM) | 240 µg/mL (≈ 720 µM) |
| Nc1nc2c(ncn2COC(CO)CO)c(=O)[nH]1 [GANCICLOVIR] | 0.019 µg/mL (≈ 0.0744 µM) | > 100 µg/mL | 0.019 µg/mL (≈ 0.0744 µM) | > 100 µg/mL | 0.019 µg/mL (≈ 0.0744 µM) | > 100 µg/mL | 2.4 µg/mL (≈ 9.4 µM) |
| NC(=O)c1ncn([C@@H]2O[C@H](CO)[C@@H](O)[C@H]2O)n1 [RIBAVIRIN] | 48 µg/mL (≈ 197 µM) | > 400 µg/mL | 48 µg/mL (≈ 197 µM) | > 400 µg/mL | 240 µg/mL (≈ 983 µM) | 240 µg/mL (≈ 983 µM) | 240 µg/mL (≈ 983 µM) |
